Holding throughout (type): ADME, organism-based
A short description of series [1]: AUC (0 to last) in ICR mouse liver at 80 mg/kg, po administered as single dose. The arrangement: dose 80 mg/kg, time 0 - last, route oral.
The nature of series [2]: AUC (0 to infinity) in ICR mouse liver at 80 mg/kg, po administered as single dose. Set-up: dose 80 mg/kg, route oral, time infinity.
The nature of series [3]: Ratio of AUC (0 to infinity) in ICR mouse liver to plasma at 80 mg/kg, po administered as single dose. As to conditions: liver and plasma, read-out: Ratio AUC.
The nature of series [4]: Apparent volume of distribution in ICR mouse plasma at 80 mg/kg, po administered as single dose. The settings on record: read-out: Vz/F. The essentials:
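Male ICR mice, 7 weeks old, 23–28 g, received a single intragastric 80 mg/kg dose in DD water (100 μL/20 g). […] Cmax and Tmax came from the concentration–time curves; t1/2 = ln2/kel; AUC by linear trapezoidal rule extrapolated to infinity; MRT = AUMC/AUC.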

In turn, `O=c1c2ccc(OCc3ccc(OC(F)(F)F)cc3)cc2[nH]c2cc(F)cc(F)c12` displayed an AUC(0-t) in series [1] of 20400 ng·h/mL.

Compound `O=c1c2ccc(OCc3cccc(OC(F)(F)F)c3)cc2[nH]c2cc(F)cc(F)c12` showed an AUC(0-inf) in series [2] of 19300 ng·h/mL. Take `O=c1c2ccc(OCc3cccc(C(F)(F)F)c3)cc2[nH]c2cc(F)cc(F)c12`: in series [1], the AUC(0-t) stood at 11500 ng·h/mL. `O=c1c2ccc(Oc3ccc(OC(F)(F)F)cc3)cc2[nH]c2cc(Cl)cc(F)c12`: the Kp in series [3] came to 112. Consider `O=c1c2cc(OCc3ccc(OC(F)(F)F)cc3)ccc2[nH]c2cc(F)cc(F)c12`, for which the Vd/F in series [4] was 290 L/kg.

These data come from ChEMBL document CHEMBL4602727, “Lead Optimization of Second-Generation Acridones as Broad-Spectrum Antimalarials” (J Med Chem, 2020).
